What was measured:
[1] = tested on: Jurkat T cell leukemia cells; experiment: Cell viability, trypan blue exclusion; type: cell-based; conditions: Homo sapiens, 48 h, read-out: IC50 cytotoxic effects (viability)
[2] = tested on: H522 human lung adenocarcinoma cells; experiment: Cell viability, trypan blue exclusion; type: cell-based; conditions: NCI-H522, 48 h, read-out: IC50 cytotoxic effects (viability)
[3] = target: recombinant human PFKFB3 protein (Homo sapiens, UniProt Q16875); experiment: Recombinant PFKFB3 kinase assay; type: biochemical
recombinant human PFKFB3 protein, sequence (Q16875 whole entry): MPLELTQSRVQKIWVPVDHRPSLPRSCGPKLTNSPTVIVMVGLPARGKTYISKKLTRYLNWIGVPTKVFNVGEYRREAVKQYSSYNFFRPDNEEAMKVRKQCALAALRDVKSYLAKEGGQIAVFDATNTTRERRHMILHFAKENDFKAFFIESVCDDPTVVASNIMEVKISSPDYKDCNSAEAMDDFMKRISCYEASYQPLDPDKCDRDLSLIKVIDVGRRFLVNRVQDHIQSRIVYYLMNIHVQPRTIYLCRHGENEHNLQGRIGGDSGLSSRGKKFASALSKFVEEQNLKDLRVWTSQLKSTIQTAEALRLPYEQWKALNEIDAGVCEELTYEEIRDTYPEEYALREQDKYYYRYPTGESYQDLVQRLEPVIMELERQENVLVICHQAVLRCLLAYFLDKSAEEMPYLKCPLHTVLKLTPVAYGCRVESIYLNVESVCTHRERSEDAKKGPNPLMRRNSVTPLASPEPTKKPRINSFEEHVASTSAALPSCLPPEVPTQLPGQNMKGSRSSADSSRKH

[4] = tested on: Jurkat T cell leukemia cells; conditions: previous studies; cited from earlier work
[5] = tested on: Jurkat and H522 cells; experiment: Intracellular ATP bioluminescence assay; type: cell-based, human; conditions: three hours exposure, Jurkat and H522
Summary of the method: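 After plating at 1×10^5 cells/well (24 h, 37°C, 5% CO2) and 3 h test compound exposure, adherent cells were washed with cold PBS, lysed in passive lysis buffer and scraped. One freeze (−80°C)/thaw (37°C) cycle, cleared at 4°C. ATP read by firefly luciferase/D-luciferin luminescence at 560 nm against an ATP standard curve, as nmol/mg BCA protein.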

[6] = tested on: Jurkat or H522 cells; experiment: 2-[1-14C]-deoxy-D-glucose uptake; type: cell-based, human; conditions: three hours exposure, Jurkat and H522
Summary of the method: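 Jurkat or H522 cells in RPMI 1640 + 10% FCS + 50 μg/ml gentamycin at 100,000/ml, treated immediately with DMSO vehicle or test compound for 3 h. Washed in glucose-free RPMI, 30 min with inhibitor, then 1 h with 14C-2-deoxyglucose (0.1 μCi/μl stock). Ice-cold washes, 0.5% SDS lysis, scintillation counting; counts normalized to BCA protein.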

[7] = tested on: Jurkat T cell leukemia cells; experiment: Annexin V / propidium iodide flow cytometry; type: cell-based, human; conditions: 20 μM, five hours
[8] = Pharmacokinetic profile after IV administration; type: in vivo, female C57Bl/6 mice; conditions: plasma
Summary of the method: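 Test compound was given IV to female C57Bl/6 mice, with 8 time points and 3 animals per time point. Plasma was extracted with acetonitrile and analysed by LC-MS/MS on a polar reverse-phase column with a 0.5% formic acid acetonitrile/water mobile phase. Tmax, Cmax, volume of distribution, half-life, clearance, AUCs and MRT were calculated from the concentration–time data.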

[9] = tested on: Jurkat and H522 cells; experiment: F26BP measurement in cells; type: cell-based, human; conditions: three hours exposure
Summary of the method: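 Cells plated at 1×10^5/well, 24 h in RPMI or DMEM (5% CO2, 37°C), then exposed to test compound for 3 h. Cells triturated, washed twice in PBS, dissolved in […] NaOH. F26BP measured by coupled enzyme reaction and normalized to BCA protein. Triplicate or quadruplicate; unpaired two-tailed t-test.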

[10] = female, C57Bl/6, mouse, iv, 5 mg/kg

IC50 [3]: 22.9 µM
AUC0-inf ([8]; IV, C57Bl/6 mice): 36 ng/h/mL
Cmax [8, 10]: 113 ng/mL
clearance [8, 10]: 2310 mL/min/kg
half-life [8, 10]: 18 min
SMILES: O=C(C=Cc1cccnc1)c1ccncc1 [3PO, 3-(3-pyridinyl)-1-(4-pyridinyl)-2-propen-1-one, reference compound]
IC50 [1]: 7.2 µM
IC50 [2]: 5.57 µM
concentrations that caused cell death [4]: > 10 µM
effect on intracellular ATP [5]: reduced
effect on glucose uptake (14C-2DG) [6]: reduced
cells undergoing early apoptosis (Annexin V+/PI−) [7]: increased
effect on F26BP [9]: reduced
